Data reported in ChEMBL document CHEMBL3351948, “Synthesis of gallinamide A analogues as potent falcipain inhibitors and antimalarials” (J Med Chem, 2014).
The source made the active and inactive calls. The calls are words filed in the database; no cut-off is given here. *1 amine or outer side, *2 acyl side, *3 side chain or, on linkers, in order; H or OH if unused. Where a SMILES comes first, the peptide text is derived from it. [ ]: non-standard residue; d: D form. The star is where a group is joined. Pentenoic(2E,4S-NH2) = C[C@@H](/C=C/C(=O)[*:2])N[*:1]; X1 = CC[C@H](C)[C@@H](C(=O)*)N(C)C; NHBn = c1ccc(CN*)cc1

How the values were obtained:
[1] = molecular target: T1, Falcipain 2 (Plasmodium falciparum, UniProt Q9N6S8); test: Inhibition of Plasmodium falciparum FP2 using Z-Phe-Arg-AMC as substrate incubated for 30 mins prior to substrate addition measured after 30 mins by fluorescence assay
T1 sequence (Q9N6S8 whole entry): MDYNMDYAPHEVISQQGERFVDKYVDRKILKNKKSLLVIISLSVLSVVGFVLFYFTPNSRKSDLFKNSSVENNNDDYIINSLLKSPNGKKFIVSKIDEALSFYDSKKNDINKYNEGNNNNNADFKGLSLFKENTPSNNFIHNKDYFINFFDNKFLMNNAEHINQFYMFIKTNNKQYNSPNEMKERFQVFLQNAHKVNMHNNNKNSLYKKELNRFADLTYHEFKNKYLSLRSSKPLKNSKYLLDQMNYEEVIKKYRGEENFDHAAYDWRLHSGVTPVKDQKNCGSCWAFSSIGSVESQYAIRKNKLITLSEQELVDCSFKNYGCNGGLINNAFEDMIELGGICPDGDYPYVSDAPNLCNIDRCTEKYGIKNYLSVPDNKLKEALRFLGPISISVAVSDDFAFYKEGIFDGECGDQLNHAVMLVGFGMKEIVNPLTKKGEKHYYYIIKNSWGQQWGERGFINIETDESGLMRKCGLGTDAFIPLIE
In short: (§1)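 The assay read enzyme activity with a fluorescence-based kinetic method and reported IC50 in nM. Values are means with standard error of the mean from three experiments.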

[2] = Inhibition of Plasmodium falciparum FP3 using Z-Phe-Arg-AMC as substrate incubated for 30 mins prior to substrate addition measured after 30 mins by fluorescence assay; in short: as §1
[3] = system: Plasmodium falciparum; test: Antiplasmodial activity against chloroquine-sensitive Plasmodium falciparum 3D7 infected in human erythrocytes by [3H]-hypoxanthine incorporation assay; assay type: functional, organism-based
In short: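 IC50 against the chloroquine-sensitive 3D7 strain was measured by [3H]-hypoxanthine incorporation in cultured parasites. Values are means with standard error of the mean from three experiments.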

[4] = system: Plasmodium falciparum; test: Antiplasmodial activity against multidrug-resistant Plasmodium falciparum Dd2 infected in human erythrocytes by [3H]-hypoxanthine incorporation assay; assay type: functional, organism-based
In short: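 Chloroquine-resistant P. falciparum Dd2 strain; IC50 reported with standard error of the mean from three experiments.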

[5] = Cytotoxicity against […] cells assessed as cell viability by AlamarBlue assay; assay type: cell-based; conditions: Homo sapiens
[6] = system: Plasmodium falciparum; test: Inhibition of Plasmodium falciparum AP-M1
[7] = system: Plasmodium falciparum; test: Inhibition of Plasmodium falciparum AP-M17
[8] = system: Plasmodium falciparum; test: Inhibition of Plasmodium falciparum AP-M18
[9] = molecular target: Procathepsin L (Homo sapiens) (UniProt P07711); test: Inhibition of human cathepsin L expressed in Pichia pastoris using N-Cbz-Phe-Arg-7-amino-4-methylcoumarin as substrate incubated for 90 mins prior to substrate addition measured after 30 mins by fluorescence assay
[10] = system: Plasmodium falciparum; test: Antiplasmodial activity against Plasmodium falciparum 3D7 trophozoite stage assessed as swollen food vacuole at <5 nM after 3 days by Giemsa staining-based assay; assay type: functional, organism-based
[11] = system: Plasmodium falciparum; test: Antiplasmodial activity against Plasmodium falciparum 3D7 trophozoite stage assessed as swollen food vacuole after 3 days by Giemsa staining-based assay; assay type: functional, organism-based
[12] = system: Plasmodium falciparum; test: Antiplasmodial activity against Plasmodium falciparum 3D7; assay type: functional, organism-based
In short: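 Chloroquine-sensitive P. falciparum 3D7 cultures; growth inhibition read out as [3H]-hypoxanthine incorporation; IC50 reported with standard error of the mean from three experiments.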

[13] = Inhibition of FP1 in Plasmodium falciparum trophozoite stage after 1 hr by SDS-PAGE analysis
[14] = molecular target: T1, Falcipain 2; test: Inhibition of FP2 in Plasmodium falciparum trophozoite stage after 1 hr by SDS-PAGE analysis
[15] = molecular target: T1, Falcipain 2; test: Inhibition of FP2' in Plasmodium falciparum trophozoite stage after 1 hr by SDS-PAGE analysis
[16] = Inhibition of FP3 in Plasmodium falciparum trophozoite stage after 1 hr by SDS-PAGE analysis

Chain of Procathepsin L (Homo sapiens) (P07711 114-333 limits assumed): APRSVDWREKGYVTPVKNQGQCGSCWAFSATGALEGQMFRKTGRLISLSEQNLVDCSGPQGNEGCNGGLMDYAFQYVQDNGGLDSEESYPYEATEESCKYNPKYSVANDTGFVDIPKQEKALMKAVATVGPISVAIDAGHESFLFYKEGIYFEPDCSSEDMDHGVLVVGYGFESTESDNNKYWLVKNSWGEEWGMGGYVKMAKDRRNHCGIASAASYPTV

Structure (SMILES) | IC50 [1] [nM] | IC50 [2] [nM] | IC50 [3] [nM] | IC50 [4] [nM] | IC50 [5] [nM] | INH [6] [µM] | INH [7] [µM] | INH [8] [µM] | inhibition [9] | Activity [10] | Activity [11] | IC50 [12] [nM] | IC50 [13] [nM] | IC50 [14] [nM] | IC50 [15] [nM] | IC50 [16] [nM]
COC1=CC(=O)N(C(=O)/C=C/[C@H](C)NC(=O)[C@H](CC(C)C)NC(=O)[C@H](CC(C)C)NC(=O)[C@H](C(C)C)N(C)C)[C@H]1Cc1ccc(O)cc1 | 5.25 | 81.4 | 20 | 67 | 18900 | > 10 | > 10 | > 10 | Active | Active | – | – | – | – | – | –
CO[C@H]1CC(=O)N(C(=O)/C=C/[C@H](C)NC(=O)[C@H](CC(C)C)NC(=O)[C@H](CC(C)C)NC(=O)[C@H](C(C)C)N(C)C)[C@H]1C | 2.81 | 163 | 210 | – | – | – | – | – | – | – | Active | – | – | – | – | –
CC[C@H](C)[C@@H](C(=O)N[C@@H](CC(C)C)C(=O)N[C@@H](CC(C)C)C(=O)N[C@@H](C)/C=C/C(=O)N[C@@H](C)C(=O)N1C[C@@H](O)C[C@H]1C(=O)OC)N(C)C | 7700 | > 50000 | 1900 | – | – | – | – | – | – | – | Active | – | – | – | – | –
CC(C)C[C@H](NC(=O)[C@H](CC(C)C)NC(=O)[C@H](C(C)C)N(C)C)C(=O)N[C@@H](C)/C=C/C(=O)N[C@@H](C)C(=O)NCc1ccccc1 | 11500 | > 25000 | 320 | 378 | > 50000 | > 10 | > 10 | > 10 | Active | – | Active | – | – | – | – | –
CC(C)C[C@H](NC(=O)[C@H](CC(C)C)NC(=O)[C@@H]1CCCN1C)C(=O)N[C@@H](C)/C=C/C(=O)N[C@@H](C)C(=O)NCc1ccccc1 | 6000 | 46000 | 6600 | – | – | – | – | – | – | – | Active | – | – | – | – | –
COC1=CC(=O)N(C(=O)/C=C/[C@H](C)NC(=O)[C@H](CC(C)C)NC(=O)[C@H](CC(C)C)NC(=O)[C@H](C(C)C)N(C)C)[C@H]1C | 6.78 | 292 | 89.3 | 302 | 14200 | > 10 | > 10 | > 10 | Active | – | Active | – | – | – | – | –
COC1=CC(=O)N(C(=O)CC[C@H](C)NC(=O)[C@H](CC(C)C)NC(=O)[C@H](CC(C)C)NC(=O)[C@H](C(C)C)N(C)C)[C@H]1C | 3710 | > 50000 | 4380 | – | – | – | – | – | – | – | inactive | – | – | – | – | –
CC(C)C[C@H](NC(=O)[C@H](CC(C)C)NC(=O)[C@H](C(C)C)N(C)C)C(=O)N[C@@H](C)/C=C/C(=O)N1C(=O)C=C(OCc2ccccc2)[C@@H]1C(C)C | 6.86 | 182 | 62 | – | – | – | – | – | – | Active | – | – | – | – | – | –
CC(C)C[C@H](NC(=O)[C@H](CC(C)C)NC(=O)[C@@H](C(C)C)N(C)C)C(=O)N[C@@H](C)/C=C/C(=O)N[C@@H](C)C(=O)NCc1ccccc1 | 3400 | > 25000 | 5400 | 170 | > 50000 | > 10 | > 10 | > 10 | Active | – | Active | – | – | – | – | –
COC1=CC(=O)N(C(=O)/C=C/[C@H](C)NC(=O)[C@H](CC(C)C)NC(=O)[C@H](CC(C)C)NC(=O)[C@H](C(C)C)N(C)C)[C@H]1Cc1c[nH]c2ccccc12 | 12 | 66.7 | 9.7 | 29 | 8500 | > 10 | > 10 | > 10 | Active | Active | – | – | – | – | – | –
CC(C)C[C@H](NC(=O)[C@H](CC(C)C)NC(=O)[C@H](C(C)C)N(C)C)C(=O)N[C@@H](C)/C=C/C(=O)N[C@@H](C)C(=O)Nc1nccs1 | 2500 | 34000 | 1100 | – | – | – | – | – | – | – | Active | – | – | – | – | –
CC[C@H](C)[C@@H](C(=O)N[C@@H](CC(C)C)C(=O)N[C@@H](CC(C)C)C(=O)N[C@H](C(=O)N[C@@H](C)/C=C/C(=O)N[C@@H](C)C(=O)NCc1ccccc1)C(C)C)N(C)C (X1-LLV[Pentenoic(2E,4S-NH2)]A-NHBn) | > 50000 | > 50000 | > 50000 | – | – | – | – | – | – | – | Active | – | – | – | – | –
CC[C@H](C)[C@@H](C(=O)O[C@@H](CC(C)C)C(=O)N[C@@H](CC(C)C)C(=O)N[C@@H](C)/C=C/C(=O)N1C(=O)C=C(OC)[C@@H]1C)N(C)C [GALLINAMIDE A] | – | – | – | – | – | – | – | – | – | – | – | 50 | 140 | 8.5 | 8.5 | 22
CC(C)C[C@H](NC(=O)[C@H](CC(C)C)NC(=O)[C@H](C(C)C)N(C)C)C(=O)N[C@@H](C)/C=C/C(=O)N1CC(OCc2ccccc2)=CC1=O | 9.59 | 196 | 96 | – | – | – | – | – | – | Active | – | – | – | – | – | –
CC[C@H](C)[C@@H](C(=O)N[C@@H](CC(C)C)C(=O)N[C@@H](CC(C)C)C(=O)N[C@@H](C)/C=C/C(=O)N[C@@H](C)C(=O)NCc1ccccc1)N(C)C | 10500 | > 25000 | 540 | 421 | > 50000 | > 10 | > 10 | > 10 | Active | – | Active | – | – | – | – | –
COC1=CC(=O)N(C(=O)/C=C/[C@H](C)NC(=O)[C@H](CC(C)C)NC(=O)[C@H](CC(C)C)NC(=O)[C@H](C(C)C)N(C)C)[C@H]1C(C)C | 9.52 | 131 | 16.6 | 165 | 9650 | > 10 | > 10 | > 10 | Active | Active | – | – | – | – | – | –
CO[C@H]1CC(=O)N(C(=O)CC[C@H](C)NC(=O)[C@H](CC(C)C)NC(=O)[C@H](CC(C)C)NC(=O)[C@H](C(C)C)N(C)C)[C@H]1C | > 50000 | > 50000 | > 50000 | – | – | – | – | – | – | – | inactive | – | – | – | – | –
COC1=CC(=O)N(C(=O)/C=C/[C@H](C)NC(=O)[C@H](CC(C)C)NC(=O)[C@H](CC(C)C)NC(=O)[C@H](C(C)C)N(C)C)C1 | 24.8 | 225 | 57.3 | 419 | 16300 | > 10 | > 10 | > 10 | Active | Active | – | – | – | – | – | –
CC[C@H](C)[C@@H](C(=O)N[C@@H](CC(C)C)C(=O)N[C@@H](CC(C)C)C(=O)N[C@H](C(=O)N[C@@H](C)/C=C/C(=O)N[C@@H](C)C(=O)N1C[C@@H](O)C[C@H]1C(=O)OC)C(C)C)N(C)C | > 50000 | > 50000 | > 50000 | – | – | – | – | – | – | – | Active | – | – | – | – | –
